Measured values reported in ChEMBL document CHEMBL1155945, “Discovery of 2-chloro-N-(4-methoxyphenyl)-N-methylquinazolin-4-amine (EP128265, MPI-0441138) as a potent inducer of apoptosis with high in vivo activity” (J Med Chem, 2008).
The source made the active and inactive calls. The rule behind the calls is not given here.

Tests used:
T47D [1] = experiment: Induction of apoptosis in human T47D cells assessed as caspase 3 activation after 24 hrs; assay type: functional, cell-based
Procedure, shortened: (§1)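 A live-cell, high-throughput caspase-3 activator assay was used, with fluorescent caspase-3 substrates in intact cells. EC50 values for caspase activation are the mean ± SEM of three or more experiments.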

HCT-116 [2] = experiment: Induction of apoptosis in human HCT116 cells assessed as caspase 3 activation after 24 hrs; assay type: functional, cell-based; settings: HCT-116, 24 h; procedure, shortened: as §1
P388 [3] = experiment: Cytotoxicity against mouse P388 cells; assay type: functional, cell-based
Procedure, shortened: (§2)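 Cytotoxicity IC50 was measured in parental P388 cells and in the P388/ADR line, which overexpresses the ABC transporter Pgp-1 (MDR-1). Values are the mean ± SEM of three experiments.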

P388 [4] = experiment: Cytotoxicity against adriamycin-resistant mouse P388 cells expressing p-glycoprotein; assay type: functional, cell-based; procedure, shortened: as §2
T47D [5] = experiment: Growth inhibition of human T47D cells after 48 hrs by CellTiter-Glo assay; assay type: functional
Procedure, shortened: (§3)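 Cells were exposed continuously to the compound for 48 h at 37 °C. CellTiter-Glo reagent was then added and the samples mixed by agitation. After 10-15 min at room temperature, luminescence was read. GI50 was taken as 50% inhibition of cell proliferation. Values are the mean ± SEM of three experiments.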

HCT-116 [6] = experiment: Growth inhibition of human HCT116 cells after 48 hrs by CellTiter-Glo assay; assay type: functional; settings: HCT-116, 48 h; procedure, shortened: as §3
[7] = Inhibition of tubulin polymerization
Mus musculus [8] = experiment: AUC in C57BL/6 mouse brain at 2.5 mg/kg, iv; assay type: ADME, organism-based; parameters: dose 2.5 mg/kg, route intravenous; settings: in vivo
Mus musculus [9] = experiment: Toxicity in human MX1 cells xenografted crl:Nu/Nu-nuBR mouse assessed as decrease in body weight at 10 mg/kg, iv administered once weekly for 2 weeks; assay type: organism-based; parameters: dose 10 mg/kg, route intravenous; scale not given: the % may be the effect or the level left; settings: in vivo, 336 h
Mus musculus [10] = experiment: AUC in C57BL/6 mouse plasma at 2.5 mg/kg, iv; assay type: ADME, organism-based; parameters: dose 2.5 mg/kg, route intravenous; settings: in vivo
PC-3 = experiment: Antitumor activity in human PC3 cells xenografted crl:Nu/Nu-nuBR mouse assessed as tumor growth inhibition at 10 mg/kg, iv administered once weekly for 2 weeks; assay type: functional, organism-based; parameters: dose 10 mg/kg
[11] = Displacement of fluorescent labeled colchicine from tubulin at 50 uM
[12] = Toxicity in human MX1 cells xenografted crl:Nu/Nu-nuBR mouse; assay type: organism-based; settings: in vivo
Procedure, shortened: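 MX-1 human breast tumour xenograft in mice; dosed intravenously once weekly at several dose levels […]. Tolerability was judged by maximum body weight decrease, alongside tumour growth measurement.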

[13] = Therapeutic index, ratio of MTD for human MX1 cells xenografted crl:Nu/Nu-nuBR mouse to tumor growth inhibition in human MX1 cells xenografted crl:Nu/Nu-nuBR mouse; settings: in vivo
MX1 [14] = experiment: Antitumor activity in human MX1 cells xenografted crl:Nu/Nu-nuBR mouse assessed as tumor growth inhibition at 10 mg/kg, iv administered once weekly for 2 weeks; assay type: functional; settings: MX1, 336 h
MX1 [15] = experiment: Antitumor activity in human MX1 cells xenografted crl:Nu/Nu-nuBR mouse assessed as tumor growth inhibition at 2.5 mg/kg, iv administered once a day for 5 days for 2 weeks; assay type: functional

| Structure (SMILES) | EC50 (T47D [1]) [nM] | EC50 (HCT-116 [2]) [nM] | other results |
| --- | --- | --- | --- |
| COc1cccc(N(C)c2nc(Cl)nc3ccccc23)c1 | 25 | 31 |  |
| COc1ccc(CN(C)c2nc(Cl)nc3ccccc23)cc1 | 68 | 120 |  |
| COc1ccccc1N(C)c1nc(Cl)nc2ccccc12 | 4440 | > 10000 |  |
| CC[C@]1(O)C[C@@H]2CN(CCc3c([nH]c4ccccc34)[C@@](C(=O)OC)(c3cc4c(cc3OC)N(C)[C@H]3[C@@](O)(C(=O)OC)[C@H](OC(C)=O)[C@]5(CC)C=CCN6CC[C@]43[C@@H]65)C2)C1 [VINBLASTINE] |  |  | IC50 (P388 [3]): 0.6 nM; IC50 (P388 [4]): 27 nM |
| COc1ccc(N(C)c2nc(NC/C=C(\C)CCC=C(C)C)nc3ccccc23)cc1 |  |  | GI50 (T47D [5]): 850 nM; GI50 (HCT-116 [6]): 350 nM |
| COc1ccc(N(C)c2nc(Cl)nc3cc(Cl)ccc23)cc1 | 300 | 350 |  |
| CCN(c1ccc(OC)cc1)c1nc(Cl)nc2ccccc12 | 39 | 49 |  |
| COc1ccc(Nc2nc(Cl)nc3ccccc23)cc1 | > 10000 | > 10000 |  |
| COc1cc2c(c(OC)c1OC)-c1ccc(OC)c(=O)cc1[C@@H](NC(C)=O)CC2 [COLCHICINE] |  |  | IC50 [7]: 500 nM |
| CCOc1ccc(N(C)c2nc(Cl)nc3ccccc23)cc1 | 5 | 5 |  |
| CN(c1ccc(Cl)cc1)c1nc(Cl)nc2ccccc12 | 68 | 72 |  |
| COc1cccc(N(C)c2nc(Cl)nc3ccccc23)c1OC | 680 | 1110 |  |
| Cc1ccc(N(C)c2nc(Cl)nc3ccccc23)cc1 | 15 | 21 |  |
| COc1ccc(N(C)c2nc(Cl)nc3ccccc23)cc1 |  |  | AUC (Mus musculus [8]): 20563 ng/mL; Activity (Mus musculus [9]): < 10%; IC50 [7]: < 400 nM; AUC (Mus musculus [10]): 669 ng/mL; Activity (PC-3): Active; Activity [11]: Active; IC50 (P388 [3]): 2.1 nM; GI50 (T47D [5]): 1 nM; GI50 (HCT-116 [6]): 2 nM; MTD [12]: 25 mg/kg; selectivity ratio [13]: 2.5; IC50 (P388 [4]): 2.2 nM; inhibition in vivo at 10 mg/kg (MX1 [14]): > 95%; inhibition in vivo at 2.5 mg/kg (MX1 [15]): 90% |
| CC(=O)O[C@@]12CO[C@@H]1C[C@H](O)[C@@]1(C)C(=O)[C@H](O)C3=C(C)[C@@H](OC(=O)[C@H](O)[C@@H](NC(=O)OC(C)(C)C)c4ccccc4)C[C@@](O)([C@@H](OC(=O)c4ccccc4)[C@H]21)C3(C)C [DOCETAXEL] |  |  | IC50 (P388 [3]): 2 nM; IC50 (P388 [4]): 277 nM |
| COc1ccc(N(C)c2nc(Cl)nc3cc(OC)c(OC)cc23)cc1 | 590 | 970 |  |

The next lines start with results.

| EC50 (T47D [1]) [nM] | EC50 (HCT-116 [2]) [nM] | Structure (SMILES) | other results |
| --- | --- | --- | --- |
| 210 | 300 | CN(c1ccccc1)c1nc(Cl)nc2ccccc12 |  |
| > 10000 | > 10000 | CN(c1ccc(Oc2ccccc2)cc1)c1nc(Cl)nc2ccccc12 |  |
| 85 | 120 | CN(c1ccc(O)cc1)c1nc(Cl)nc2ccccc12 |  |
| > 10000 | > 10000 | COc1ccc(Oc2ncnc3ccccc23)cc1 |  |
| 6 | 8 | COc1ccc(N(C)c2ncnc3ccccc23)cc1 |  |
| 10 | 13 | COc1ccc(N(C)c2nc(Cl)nc3ccc(Cl)cc23)cc1 |  |
| 31 | 65 | CN(c1ccc2c(c1)OCO2)c1nc(Cl)nc2ccccc12 |  |
| 17 | 29 | COc1ccc(N(C)c2nc(Cl)nc3ccccc23)cn1 | GI50 (T47D [5]): 37 nM; GI50 (HCT-116 [6]): 40 nM |
| 770 | 1400 | CN(c1ccc([N+](=O)[O-])cc1)c1nc(Cl)nc2ccccc12 |  |
| 9 | 15 | COc1ccc(N(C)c2nc(Cl)nc3ccccc23)cc1OC |  |
| 49 | 59 | CN(c1ccc(OC(F)(F)F)cc1)c1nc(Cl)nc2ccccc12 |  |
| > 10000 | > 10000 | COc1ccc(Nc2nc(Cl)nc3cc(OC)c(OC)cc23)cc1 |  |
